# Experimental data reported in ChEMBL document CHEMBL1142571, “Antiprotozoal compounds from Psorothamnus polydenius” (J Nat Prod, 2005).
# Key:
# Leishmania donovani = test: Antileishmanial activity against Leishmania donovani MHOM/SD/62/1S-CL2D axenic amastigotes after 3 days by tetrazolium dye method; type: functional, organism-based; details: 72 h
# Procedure, shortened: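 L. donovani amastigote-like parasites grown axenically were exposed to compounds for three days. Viability was read with the tetrazolium-based CellTiter reagent.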
# [1] = tested on: Trypanosoma brucei brucei; test: Antitrypanosomal activity against blood stream-form of Trypanosoma brucei brucei MITat1.2 after 72 hrs by MTT assay; type: functional, organism-based
# Procedure, shortened: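 Late-log bloodstream-form T. b. brucei in HMI-9 were incubated with or without compound for 72 h at 37 °C under 5% CO2. MTT (25 µL of a 5 mg/mL stock) was added for 2 h, then 10% SDS in 50% aqueous DMF for 3-4 h. OD was read at 570 nm, and IC50 is 50% growth inhibition versus untreated control.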
# Vero = test: Cytotoxicity against african green monkey Vero cells after 72 hrs by cell-titer assay; type: cell-based; details: Chlorocebus sabaeus
# Procedure, shortened: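 Vero cells (1000/well) in Eagle's MEM with Earle's salts, penicillin/streptomycin and 10% FBS were seeded with serial compound dilutions for 72 h at 37 °C under 5% CO2. CellTiter reagent was then added for 12-14 h, and absorbance was read at 490 nm.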
# J774.A1 = test: Cytotoxicity against mouse J774A1 cells after 72 hrs by cell-titer assay; type: cell-based; details: J774.A1, 72 h
# Procedure, shortened: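 J774 A.1 macrophages (5000/well) in DMEM with penicillin/streptomycin and 10% FBS were seeded with serial compound dilutions for 72 h at 37 °C under 5% CO2. Viability was read by CellTiter, with 12-14 h color development and absorbance at 490 nm.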
# Leishmania mexicana [2] = test: Antileishmanial activity against Leishmania mexicana MNYC/BZ/62/M379 infected in C57BL/6 mouse peritoneal macrophages assessed as reduction in infection at 12.5 ug/ml after 72 hrs relative to control; type: functional; design: scale not given: the % may be the effect or the level left
# Procedure, shortened: (§1)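 Mouse peritoneal macrophages were infected with promastigotes in supplemented DMEM on chamber slides for 24 h at 33 °C under 5% CO2. They were washed with HBSS and given serial drug dilutions for 72 h. Cells were then methanol-fixed and stained with 0.04% Giemsa for 35 min. At least 200 cells per sample were counted under oil immersion, and the value is the % decrease in infected macrophages versus untreated wells.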
# Leishmania mexicana [3] = test: Antileishmanial activity against Leishmania mexicana MNYC/BZ/62/M379 infected in C57BL/6 mouse peritoneal macrophages assessed as reduction in infection at 6.3 ug/ml after 72 hrs relative to control; type: functional; design: scale not given: the % may be the effect or the level left; procedure, shortened: as §1
# Leishmania mexicana [4] = test: Antileishmanial activity against Leishmania mexicana MNYC/BZ/62/M379 infected in C57BL/6 mouse peritoneal macrophages assessed as reduction in infection at 3.1 ug/ml after 72 hrs relative to control; type: functional; design: scale not given: the % may be the effect or the level left; procedure, shortened: as §1
# [5] = Selectivity for Leishmania donovani MHOM/SD/62/1S-CL2D axenic amastigotes over african green monkey Vero cells
# Leishmania mexicana [6] = test: Antileishmanial activity against Leishmania mexicana MNYC/BZ/62/M379 infected in C57BL/6 mouse peritoneal macrophages assessed as reduction in infection at 0.116 ug/ml after 72 hrs relative to control; type: functional; design: scale not given: the % may be the effect or the level left; procedure, shortened: as §1
# Leishmania mexicana [7] = test: Antileishmanial activity against Leishmania mexicana MNYC/BZ/62/M379 infected in C57BL/6 mouse peritoneal macrophages assessed as reduction in infection at 0.029 ug/ml after 72 hrs relative to control; type: functional; design: scale not given: the % may be the effect or the level left; procedure, shortened: as §1
# Leishmania mexicana [8] = test: Antileishmanial activity against Leishmania mexicana MNYC/BZ/62/M379 infected in C57BL/6 mouse peritoneal macrophages assessed as reduction in infection at 0.014 ug/ml after 72 hrs relative to control; type: functional; design: scale not given: the % may be the effect or the level left; procedure, shortened: as §1
# Leishmania mexicana [9] = test: Antileishmanial activity against Leishmania mexicana MNYC/BZ/62/M379 infected in C57BL/6 mouse peritoneal macrophages assessed as reduction in infection at 25 ug/ml after 72 hrs relative to control; type: functional; design: scale not given: the % may be the effect or the level left; procedure, shortened: as §1
# Leishmania mexicana [10] = test: Antileishmanial activity against Leishmania mexicana MNYC/BZ/62/M379 infected in C57BL/6 mouse peritoneal macrophages assessed as reduction in infection at 50 ug/ml after 72 hrs relative to control; type: functional; design: scale not given: the % may be the effect or the level left; procedure, shortened: as §1
SMILES,IC50 (Leishmania donovani) [µg/mL],IC50 [1] [µg/mL],IC50 (Vero) [µg/mL],IC50 (J774.A1) [µg/mL],Activity (Leishmania mexicana [2]) [%],Activity (Leishmania mexicana [3]) [%],Activity (Leishmania mexicana [4]) [%],Ratio IC50 [5],Activity (Leishmania mexicana [6]) [%],Activity (Leishmania mexicana [7]) [%],Activity (Leishmania mexicana [8]) [%],Activity (Leishmania mexicana [9]) [%],Activity (Leishmania mexicana [10]) [%]
COc1c(C)c(O)c(C)c(O)c1C(=O)/C=C/c1ccccc1,5,6.3,12.9,7.7,96,61,28,2.6,–,–,–,–,–
COc1c(C)c(O)c(C)c(O)c1C(=O)/C=C/c1ccccc1O,7.5,6.8,13.3,9.3,96,34,6,1.8,–,–,–,–,–
C[C@@H]1[C@H](O)[C@@H](C)/C=C/C=C/C=C/C=C/C=C/C=C/C=C/[C@H](O[C@@H]2O[C@H](C)[C@@H](O)[C@H](N)[C@@H]2O)C[C@@H]2O[C@](O)(C[C@@H](O)C[C@@H](O)[C@H](O)CC[C@@H](O)C[C@@H](O)CC(=O)O[C@H]1C)C[C@H](O)[C@H]2C(=O)O [AMPHOTERICIN B],–,–,–,–,–,–,–,–,95,85,59,–,–
COC1=C(C)C(=O)C(C)(C)C(=O)/C1=C1\C=Cc2ccccc2O1 [DALRUBONE],7.5,21.6,44.5,30.1,41,1,–,5.9,–,–,–,97,–
Cc1c(O)c(C)c2c(c1O)C(=O)C[C@@H](c1ccccc1)O2 [DEMETHOXYMATTEUCINOL],> 100,28.9,> 50,> 50,–,–,–,–,–,–,–,–,–
O=C1C[C@@H](c2ccc(O)c(O)c2)Oc2cc(O)cc(O)c21 [ERIODICTYOL],25,25,36.5,32.8,30,–,–,–,–,–,–,55,76
N=C(N)c1ccc(OCCCCCOc2ccc(C(=N)N)cc2)cc1 [PENTAMIDINE],1.4,0.007,> 50,12.9,–,–,–,–,–,–,–,–,–
Cc1ccc(C(=O)Nc2ccc(S(=O)(=O)O)c3cc(S(=O)(=O)O)cc(S(=O)(=O)O)c23)cc1NC(=O)c1cccc(NC(=O)Nc2cccc(C(=O)Nc3cc(C(=O)Nc4ccc(S(=O)(=O)O)c5cc(S(=O)(=O)O)cc(S(=O)(=O)O)c45)ccc3C)c2)c1 [SURAMIN],–,0.193,–,–,–,–,–,–,–,–,–,–,–
